EBI2 antag: EBI2 receptor antagonists, beta-arrestin recruitment, primary screen, cell-based, luminescence, 7a,25-OHC stimulation, uHTS; 360,000 tested, 0.81% active; 7a,25-OHC stimulated; G-protein coupled receptor 183 (Homo sapiens), P32249; AID 651636, 2012; inhibition, % at 5 µM; in the data active = inhibition above about 38%;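 also: enzyme fragment complementation signal reports receptor beta-arrestin coupling in cells; 0% = agonist plus DMSO wells and 100% = wells without agonist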
APJ antagonist: antagonists of human apelin receptor APJ, primary screen, CHO-K1 cells, beta-arrestin complementation, luminescence. P35414. inhibition, % at 20 µM. 330,000 tested, 0.32% active. AID 2521, 2010;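 active = inhibition above about 40% at 20 µM, limit read from the data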;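 also: cells challenged with 10 nM apelin-13 agonist together with compound; plate controls were apelin-13 plus DMSO wells for no effect and DMSO wells lacking apelin-13 for full effect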
Target sequence (P35414 whole entry, looked up): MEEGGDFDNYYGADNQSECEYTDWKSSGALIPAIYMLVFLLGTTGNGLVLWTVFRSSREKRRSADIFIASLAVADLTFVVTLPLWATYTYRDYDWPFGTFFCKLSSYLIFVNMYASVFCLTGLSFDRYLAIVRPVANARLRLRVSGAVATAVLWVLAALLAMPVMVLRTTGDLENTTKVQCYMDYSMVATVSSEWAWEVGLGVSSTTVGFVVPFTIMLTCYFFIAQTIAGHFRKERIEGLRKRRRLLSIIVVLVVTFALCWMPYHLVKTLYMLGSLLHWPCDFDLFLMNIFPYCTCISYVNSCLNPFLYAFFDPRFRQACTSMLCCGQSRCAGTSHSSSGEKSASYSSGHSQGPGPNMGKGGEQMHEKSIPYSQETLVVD
APJ agonist: agonists of human apelin receptor APJ, primary screen, CHO-K1 cells, PathHunter beta-arrestin, luminescence; 330,000 tested, 0.11% active; P35414; activation, % at 20 µM; AID 2520, 2010; 0% DMSO wells, 100% apelin;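 active = activation more than six SD over the plate average, tested at 20 µM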;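 also: 0% = DMSO alone and 100% = apelin-13 at 10 nM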
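Test system: CHO-K1 APJ beta-arrestin complementation cell line. Amount: cell density 1000 per well. Controls: DMSO negative, 10 nM Apelin-13 positive. Signal: luminescent beta-gal fragment complementation, chemiluminescent substrate. Read-out basis: agonist-driven arrestin binding to APJ. Timing: compound stimulation 90 min at 25 °C, detection 60 min.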
CXCR6 block: CXCR6 receptor inhibitors, primary screen, cell-based, beta-arrestin, luminescence, CHO-K1 PathHunter, 1536-well | C-X-C chemokine receptor type 6 (Homo sapiens), O00574 | inhibition, % at 20 µM | AID 602244, 2012 | 360,000 tested, 0.36% active; in the data active = inhibition above about 34%, passing the limit was not always enough;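 also: antagonist mode with CXCL16 agonist at 10 nM final; 0% = 10 nM CXCL16 with DMSO and 100% = unstimulated wells without agonist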
CCR6 antagonist: CCR6 receptor antagonists, primary screen, cell-based, CHO-K1, luminescence, beta-arrestin, uHTS | C-C chemokine receptor type 6 (Homo sapiens), P51684 | 340,000 tested, 0.49% active | AID 493098, 2011 | CHO-K1 CCR6 PathHunter beta-arrestin, CCL20-stimulated | inhibition, % at 20 µM;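 active = compounds whose inhibition of the agonist-driven luminescence signal at 20 µM reaches about 50%, limit read from the data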;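 also: cells stimulated with CCL20 at 14 nM final; plate controls were DMSO with CCL20 for no effect and DMSO without agonist for full effect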
EBI2 conf: EBI2 antagonist hit retest, beta-arrestin, confirmation, cell-based, single concentration, luminescence, 7a,25-OHC stimulation. inhibition, % at 5 µM. shares compounds with EBI2 antag. 7a,25-OHC antagonism. 2,400 tested, 29% active;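 active = inhibition of at least 50%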
EBI2 ag: EBI2 agonist activity of antagonist hits, confirmation, counter-screen for EBI2 antagonist project, cell-based, single concentration, agonist mode, luminescence; shares compounds with EBI2 antag; EBI2-expressing cells, 60 min; 0% vehicle, 100% 7α,25-dihydroxycholesterol control; activation, % at 5 µM; 2,400 tested, under 10 active; AID 652000, 2013;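 active = activation of at least 50%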
bGal counter: E. coli beta-galactosidase enzyme inhibition, confirmation, counter-screen for EBI2 antagonist project, biochemical, luminescence, single concentration | shares compounds with EBI2 antag | purified beta-galactosidase, luminescent Galacton Star, 15 min | inhibition, % at 5 µM | 2,400 tested, 1% active;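 active = replicate-average signal at least 3 plate SD below neutral wells, shown as high inhibition, flagging enzyme-inhibiting false positives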;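 also: 0% = DMSO wells with enzyme and 100% = wells lacking enzyme; higher means stronger loss of beta-gal luminescence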
* marks the source's active call; other numbers are inactive results; x = not tested or not shown. Shown are actives, neighbours in structure and some others; about 1.5% of the full set was active somewhere.

SMILES	EBI2 antag	APJ antagonist	APJ agonist	CXCR6 block	CCR6 antagonist	EBI2 conf	EBI2 ag	bGal counter
COc1ccccc1CNC(=O)CN1C(=O)NC2(CCCc3ccccc32)C1=O (configuration not stated)	-8	0	-4	5	4	x	x	x
COc1ccc([C@H]2CC(=O)C=C(c3cccc(OC)c3)C2)cc1	34	17	-3	1	11	x	x	x
COc1ccc(NC(=O)Cc2nnc(SCC(=O)NC3CCCCC3)n2C)cc1	-5	6	-1	-7	4	x	x	x
CC(CCc1ccccc1)NCc1ccc(Cl)cc1Cl (configuration not stated)	62*	7	-1	-4	10	32	1	2
COc1ccc([C@H]2CC(=O)C=C(c3cc(Cl)cc(Cl)c3)C2)cc1	46*	6	-3	0	13	19	-2	-17
CC(NC(=O)c1cccs1)C(S)c1ccccc1 (configuration not stated)	-26	x	x	7	10	x	x	x
CS(=O)(=O)N1CCN(C(=O)c2ccc(-c3ccccc3)cc2)CC1	70*	10	-4	-7	7	30	2	6
Nc1ccc2c(c1)Cc1cc([N+](=O)[O-])ccc1-2	1	14	-3	6	17	x	x	x
CCN(CC)c1ccc(/C=C/c2ccc3ccc(OC)cc3[n+]2CC)cc1	17	27	-3	22	41	x	x	x
COc1ccc(C(=O)Nc2nc(-c3ccc([N+](=O)[O-])cc3)c(-c3ccccc3)s2)cc1	26	13	-6	35	43	x	x	x
COc1cccc(NC(=O)C(Sc2nnc(Nc3ccccc3C)s2)c2ccccc2)c1 (configuration not stated)	46*	-9	-2	9	21	8	0	-10
CCc1cc(-c2nc(N)ncc2-c2ccc(Br)cc2)c(O)cc1OC	77*	7	-1	4	-7	48	-1	-6
CCCNC(=O)c1cc(C2CCCN(C(=O)c3ccc(OC)cc3)C2)on1 (configuration not stated)	-7	x	x	0	x	x	x	x
COc1cc2nc(CN3CCN(S(=O)(=O)c4ccccc4[N+](=O)[O-])CC3)[nH]c(=O)c2cc1OC	45*	x	x	1	x	31	1	4
CC(C)c1cccc(-c2ccc3c(c2)S(=O)(=O)c2cccc(C(=O)NC4CCCC4)c2C3=O)c1	27	-6	1	-12	1	x	x	x
Cc1ccc(NC(=O)COC(=O)CCc2ccccc2)cc1S(=O)(=O)N1CCOCC1	7	14	-1	-1	-1	x	x	x
CCOC(=O)N(C)c1c(CC)nc2c(OCc3ccc(Cl)cc3Cl)cccn12	45*	x	x	11	x	77*	-1	-7
CC(=O)Nc1cc(-c2ccccc2Cl)cn2c(-c3ccc(S(C)(=O)=O)cc3)cnc12	55*	x	x	12	x	25	2	3
Cc1ccc(/C=N/NC(=O)CN2CCN(S(=O)(=O)c3ccc(Br)cc3)CC2)s1	69*	-6	-3	-2	3	52*	0	5
Cc1cc(NC(=O)c2ccc3c(c2)C(=O)N(Cc2ccccc2)C3=O)no1	47*	4	-1	-3	3	20	0	5
Nc1c(Cl)ncnc1N/N=C/c1cccnc1	-12	13	3	4	8	x	x	x
CCc1nc2ccc(C(=O)N(C)Cc3ccco3)cn2c1N(C)Cc1ccc(OC)cc1	-11	x	x	6	x	x	x	x
COc1ccc([C@H]2CC(=O)C=C(c3ccc4ccn(C)c4c3)C2)cc1	73*	11	-2	3	22	44	1	4
O=C(c1ccc(-n2cccn2)cc1)N1CCN(c2ncccc2C(F)(F)F)CC1	87*	-2	0	-3	16	80*	0	7
COc1ccc(N(C(C)=O)c2nc3ccccc3[nH]2)cc1	0	7	-1	-5	9	x	x	x
SMILES	EBI2 antag	APJ antagonist	APJ agonist	CXCR6 block	CCR6 antagonist	EBI2 conf	EBI2 ag	bGal counter
COc1ccc([C@H]2CC(=O)C=C(c3ccc4c(c3)sc3ccccc34)C2)cc1	55*	7	-1	0	20	19	1	9
Cc1ccc2nc(-c3ccc(Cl)cc3)c(Cc3cccc(Cl)c3)n2c1	31	x	x	20	x	x	x	x
COc1ccc(/C=C(\C#N)C(=O)Nc2cc(S(=O)(=O)N3CCOCC3)ccc2N2CCCC2)cc1	80*	11	-1	-7	-7	84*	-1	-19
O=C1CC(=O)N(CCNc2ncc(C(F)(F)F)cc2Cl)C(=O)N1	7	1	3	6	6	x	x	x
C/C(=N\Nc1nc2ccccc2s1)c1ccc(Br)s1	22	11	0	3	-4	x	x	x
Cc1noc(C)c1NC(=O)N(C)C[C@H]1Oc2ccc(NC(=O)c3ccncc3)cc2C(=O)N([C@H](C)CO)C[C@@H]1C	-5	0	-1	-8	2	x	x	x
CCOc1ccc(NC(=O)c2ccncc2)cc1	-2	-9	-4	-5	-18	x	x	x
O=[N+]([O-])c1ccc(N=Nc2ccc(O)c3ccccc23)cc1	0	x	x	28	50	x	x	x
O=C(Nc1ccc(O)cc1)c1ccc2c(c1)C(=O)N(Cc1ccccc1)C2=O	57*	-24	1	-8	-1	22	1	9
CCCCCCSc1ccc(-c2nc3ccc(C)cn3c2NCCCC)cc1OC	63*	x	x	20	x	63*	-2	-21
CC(=O)c1ccc(OCC(=O)N2CCN(S(=O)(=O)c3ccc(C)cc3C)CC2)cc1	65*	-7	-1	-4	-16	29	0	9
CCCCn1nnnc1C(c1cccs1)N1CCN(C/C=C/c2ccccc2)CC1 (configuration not stated)	44*	x	x	6	x	9	1	6
COCCN1C(=O)N[C@@H](c2ccco2)C(C(C)=O)=C1C	-3	-18	-4	-7	13	x	x	x
C(=C\c1ccccc1)/CN1CCN(C(c2ccnc3ccccc23)c2nnnn2-c2ccc3c(c2)OCCO3)CC1 (configuration not stated)	22	x	x	6	x	x	x	x
COc1cccc(NC(=O)CN(C)C(=O)c2ccc3c(c2)CC(c2ccccc2)OC3=O)c1 (configuration not stated)	33	6	-2	4	26	x	x	x
COc1cc(OC)nc(C(NC(=O)C2CCN(Cc3ccc(Oc4ccccc4)cc3)CC2)c2ccccc2C)n1 (configuration not stated)	53*	x	x	28	x	19	-1	-9

Screening data (PubChem)
